Measurements reported in ChEMBL document CHEMBL1127523, “Design and synthesis of side-chain conformationally restricted phenylalanines and their use for structure-activity studies on tachykinin NK-1 receptor” (J Med Chem, 1994).
Starred links: 1 amine or outer side, 2 acyl side, 3 side chain; linkers in the order of their positions; H or OH if unused. Non-standard residues stand in square brackets, D forms with d. Residues, ends and D or L forms follow the SMILES beside them. Gly(9-fluorenyl) = N[C@H](C(=O)O)C1c2ccccc2-c2ccccc21; X1 = O=C([C@@H](N[*:1])C1CCc2ccccc21)[*:2]; Dip = N[C@H](C(=O)O)C(c1ccccc1)c1ccccc1

How the values were obtained:
[1] = species on record: Cavia porcellus; assay: Effective concentration required for its inhibition of nonspecific binding to guinea pig ileal membranes; format: functional
[2] = target: Substance-P receptor (Rattus norvegicus, UniProt P14600); assay: Concentration required to inhibit the specific binding of [125I]BH-SP to Neurokinin-1 (NK-1) receptor in rat brain synaptosomes; format: subcellular
[3] = target: T1, Neuromedin-K receptor (Rattus norvegicus, UniProt P16177); assay: Concentration required to inhibit the specific binding of [125I]BH-ELE to Neurokinin-3 (NK-3) receptor in rat brain synaptosomes; format: subcellular
T1 sequence (P16177 whole entry): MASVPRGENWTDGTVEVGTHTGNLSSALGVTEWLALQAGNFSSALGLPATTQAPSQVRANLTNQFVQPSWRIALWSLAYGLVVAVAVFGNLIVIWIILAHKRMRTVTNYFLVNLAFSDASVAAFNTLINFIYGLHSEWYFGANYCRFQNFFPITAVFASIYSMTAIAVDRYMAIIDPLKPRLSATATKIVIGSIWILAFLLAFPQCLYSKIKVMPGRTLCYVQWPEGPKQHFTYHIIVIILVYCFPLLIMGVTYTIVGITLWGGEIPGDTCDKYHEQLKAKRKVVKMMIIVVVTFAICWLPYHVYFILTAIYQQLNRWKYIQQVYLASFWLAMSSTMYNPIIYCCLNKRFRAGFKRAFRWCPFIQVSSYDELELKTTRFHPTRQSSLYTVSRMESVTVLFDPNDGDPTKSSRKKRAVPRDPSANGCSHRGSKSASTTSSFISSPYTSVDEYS
In short: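 Rat brain synaptosomes in Krebs-Ringer phosphate buffer with BSA, bacitracin and glucose. Incubated 15 min at 20 °C with 40 pM [125I]BHELE and increasing peptide concentrations, gamma counted. Triplicates, two to eight independent experiments; nonspecific binding defined with eledoisin 10⁻⁶ M. IC50 estimated from Hill plots of titration curves.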

[4] = target: T2, Substance-K receptor (Rattus norvegicus, UniProt P16610); assay: Concentration required to inhibit the specific binding of [3H]NKA to Neurokinin-2 (NK-2) receptor in rat duodenum membranes
T2 sequence (P16610 whole entry): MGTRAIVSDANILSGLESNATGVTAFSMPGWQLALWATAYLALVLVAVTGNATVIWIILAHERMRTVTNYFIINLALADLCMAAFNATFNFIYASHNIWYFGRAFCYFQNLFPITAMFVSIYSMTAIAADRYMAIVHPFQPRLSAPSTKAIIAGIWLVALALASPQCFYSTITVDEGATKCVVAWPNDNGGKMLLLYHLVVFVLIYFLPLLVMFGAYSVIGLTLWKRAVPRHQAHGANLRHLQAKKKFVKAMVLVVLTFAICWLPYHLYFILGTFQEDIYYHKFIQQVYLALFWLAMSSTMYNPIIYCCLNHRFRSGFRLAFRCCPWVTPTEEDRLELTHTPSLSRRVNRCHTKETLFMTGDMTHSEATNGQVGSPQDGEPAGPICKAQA

[5] = species on record: Cavia porcellus; assay: Concentration required to inhibit nonspecific binding of [125I]BH-SP to guinea pig ileal membranes; format: functional
[6] = species on record: Cavia porcellus; assay: (§1) pKB value of compound was determined in presence of antagonist RP-67580 at conc. of 10e-7 M; format: functional
[7] = species on record: Cavia porcellus; assay: as §1; format: functional; remark: listed apart in the source
In short: (§2)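 Guinea pig ileum strips (1 cm, terminal portion, males 300–400 g) in oxygenated Tyrode at 37 °C, 1 g tension. Agonist added cumulatively, doubling bath concentration at each steady response. Antagonist RP-67,580, one concentration (10⁻⁷ M), preincubated 5 min before first agonist addition. pKB = log(dose ratio − 1) − log([antagonist]); three independent determinations.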

[8] = species on record: Cavia porcellus; assay: pKb value of compound was determined in presence of antagonist RP-67580 at conc. of 10e-7 M; format: functional; in short: as §2

Substance-P receptor, sequence (P14600 whole entry): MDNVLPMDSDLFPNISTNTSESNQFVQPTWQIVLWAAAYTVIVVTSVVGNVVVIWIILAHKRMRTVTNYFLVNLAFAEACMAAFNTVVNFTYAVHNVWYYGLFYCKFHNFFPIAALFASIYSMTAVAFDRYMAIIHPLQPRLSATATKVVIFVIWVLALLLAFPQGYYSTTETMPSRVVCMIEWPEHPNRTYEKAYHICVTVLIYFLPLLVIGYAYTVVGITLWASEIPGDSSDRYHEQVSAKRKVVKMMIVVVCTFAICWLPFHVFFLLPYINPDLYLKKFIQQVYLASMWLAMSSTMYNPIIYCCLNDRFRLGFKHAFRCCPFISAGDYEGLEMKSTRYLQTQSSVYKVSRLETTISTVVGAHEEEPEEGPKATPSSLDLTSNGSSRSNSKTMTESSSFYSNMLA

| EC50 [1] [nM] | IC50 [2] [nM] | IC50 [3] [nM] | IC50 [4] [nM] | IC50 [5] [nM] | Structure (SMILES) | pKb [6] | further results |
| --- | --- | --- | --- | --- | --- | --- | --- |
| 6.9 | 54 | 2100 | 530 | 23 | CSCC[C@H](NC(=O)[C@H](CC(C)C)NC(=O)CNC(=O)[C@H](Cc1ccccc1)NC(=O)[C@@H](NC(=O)[C@H](CCC(N)=O)NC(=O)[C@H](CCC(N)=O)NC(=O)[C@@H]1CCCN1C(=O)[C@H](CCCCN)NC(=O)[C@@H]1CCCN1C(=O)[C@@H](N)CCCN=C(N)N)[C@@H]1CCc2ccccc21)C(N)=O [listing 1 of 2 here] |  |  |
|  |  |  |  |  | CSCC[C@H](NC(=O)[C@H](CC(C)C)NC(=O)CNC(=O)[C@H](Cc1ccccc1)NC(=O)[C@@H](NC(=O)[C@H](CCC(N)=O)NC(=O)[C@H](CCC(N)=O)NC(=O)[C@@H]1CCCN1C(=O)[C@H](CCCCN)NC(=O)[C@@H]1CCCN1C(=O)[C@@H](N)CCCN=C(N)N)[C@@H]1CCc2ccccc21)C(N)=O [listing 2 of 2 here] | 7.06 |  |
| 2.8 | 28 | 180 | 57 |  | CSCC[C@H](NC(=O)[C@H](CC(C)C)NC(=O)CNC(=O)[C@@H](NC(=O)[C@H](Cc1ccccc1)NC(=O)[C@H](CCC(N)=O)NC(=O)[C@H](CCC(N)=O)NC(=O)[C@@H]1CCCN1C(=O)[C@H](CCCCN)NC(=O)[C@@H]1CCCN1C(=O)[C@@H](N)CCCN=C(N)N)[C@@H]1CCc2cc3ccccc3cc21)C(N)=O |  |  |
|  |  |  |  |  | CSCC[C@H](NC(=O)[C@H](CC(C)C)NC(=O)[C@@H]1CCCN1C(=O)[C@H](Cc1ccccc1)NC(=O)[C@H](Cc1ccccc1)NC(=O)[C@H](CCC(N)=O)NC(=O)[C@H](CCC(N)=O)NC(=O)[C@@H]1CCCN1C(=O)[C@H](CCCCN)NC(=O)[C@@H]1CCCN1C(=O)[C@@H](N)CCCN=C(N)N)C(N)=O | 6.97 |  |
| 6.9 | 48 | 1600 | 120 | 49 | CSCC[C@H](NC(=O)[C@H](CC(C)C)NC(=O)CNC(=O)[C@H](Cc1ccccc1)NC(=O)[C@@H](NC(=O)[C@H](CCC(N)=O)NC(=O)[C@H](CCC(N)=O)NC(=O)[C@@H]1CCCN1C(=O)[C@H](CCCCN)NC(=O)[C@@H]1CCCN1C(=O)[C@@H](N)CCCN=C(N)N)C1CCc2cc3ccccc3cc21)C(N)=O (some centres not stated) [listing 1 of 2 here] |  |  |
|  |  |  |  |  | CSCC[C@H](NC(=O)[C@H](CC(C)C)NC(=O)CNC(=O)[C@H](Cc1ccccc1)NC(=O)[C@@H](NC(=O)[C@H](CCC(N)=O)NC(=O)[C@H](CCC(N)=O)NC(=O)[C@@H]1CCCN1C(=O)[C@H](CCCCN)NC(=O)[C@@H]1CCCN1C(=O)[C@@H](N)CCCN=C(N)N)C1CCc2cc3ccccc3cc21)C(N)=O (some centres not stated) [listing 2 of 2 here] | 7.3 |  |
| 9.5 | 1400 | 3100 | 690 | 110 | CSCC[C@H](NC(=O)[C@H](CC(C)C)NC(=O)CNC(=O)[C@H](Cc1ccccc1)NC(=O)[C@@H](NC(=O)[C@H](CCC(N)=O)NC(=O)[C@H](CCC(N)=O)NC(=O)[C@@H]1CCCN1C(=O)[C@H](CCCCN)NC(=O)[C@@H]1CCCN1C(=O)[C@@H](N)CCCN=C(N)N)C1c2ccccc2-c2ccccc21)C(N)=O [listing 1 of 2 here] |  |  |
|  |  |  |  |  | CSCC[C@H](NC(=O)[C@H](CC(C)C)NC(=O)CNC(=O)[C@H](Cc1ccccc1)NC(=O)[C@@H](NC(=O)[C@H](CCC(N)=O)NC(=O)[C@H](CCC(N)=O)NC(=O)[C@@H]1CCCN1C(=O)[C@H](CCCCN)NC(=O)[C@@H]1CCCN1C(=O)[C@@H](N)CCCN=C(N)N)C1c2ccccc2-c2ccccc21)C(N)=O [listing 2 of 2 here] | 7.1 |  |
|  |  |  |  |  | CSCC[C@H](NC(=O)[C@H](CC(C)C)NC(=O)CNC(=O)[C@H](Cc1ccccc1)NC(=O)/C(=C\c1ccccc1)NC(=O)[C@H](CCC(N)=O)NC(=O)[C@H](CCC(N)=O)NC(=O)[C@@H]1CCCN1C(=O)[C@H](CCCCN)NC(=O)[C@@H]1CCCN1C(=O)[C@@H](N)CCCN=C(N)N)C(N)=O | 7.15 |  |
| 15 |  |  |  | 260 | CSCC[C@H](NC(=O)[C@H](CC(C)C)NC(=O)CNC(=O)[C@@H](NC(=O)[C@H](Cc1ccccc1)NC(=O)[C@H](CCC(N)=O)NC(=O)[C@H](CCC(N)=O)NC(=O)[C@@H]1CCCN1C(=O)[C@H](CCCCN)NC(=O)[C@@H]1CCCN1C(=O)[C@@H](N)CCCN=C(N)N)C(c1ccccc1)c1ccccc1)C(N)=O [listing 1 of 2 here] |  |  |
|  |  |  |  |  | CSCC[C@H](NC(=O)[C@H](CC(C)C)NC(=O)CNC(=O)[C@@H](NC(=O)[C@H](Cc1ccccc1)NC(=O)[C@H](CCC(N)=O)NC(=O)[C@H](CCC(N)=O)NC(=O)[C@@H]1CCCN1C(=O)[C@H](CCCCN)NC(=O)[C@@H]1CCCN1C(=O)[C@@H](N)CCCN=C(N)N)C(c1ccccc1)c1ccccc1)C(N)=O [listing 2 of 2 here] | 6.9 |  |
| 2.8 |  | 1900 | 450 | 74 | CSCC[C@H](NC(=O)[C@H](CC(C)C)NC(=O)CNC(=O)[C@H](CCc1ccccc1)NC(=O)[C@H](Cc1ccccc1)NC(=O)[C@H](CCC(N)=O)NC(=O)[C@H](CCC(N)=O)NC(=O)[C@@H]1CCCN1C(=O)[C@H](CCCCN)NC(=O)[C@@H]1CCCN1C(=O)[C@@H](N)CCCN=C(N)N)C(N)=O |  |  |
| 5.8 |  | > 10000 | 1900 | 19 | CSCC[C@H](NC(=O)[C@H](CC(C)C)NC(=O)CNC(=O)[C@H](Cc1ccccc1)NC(=O)[C@H](CCc1ccccc1)NC(=O)[C@H](CCC(N)=O)NC(=O)[C@H](CCC(N)=O)NC(=O)[C@@H]1CCCN1C(=O)[C@H](CCCCN)NC(=O)[C@@H]1CCCN1C(=O)[C@@H](N)CCCN=C(N)N)C(N)=O [listing 1 of 2 here] |  |  |
|  |  |  |  |  | CSCC[C@H](NC(=O)[C@H](CC(C)C)NC(=O)CNC(=O)[C@H](Cc1ccccc1)NC(=O)[C@H](CCc1ccccc1)NC(=O)[C@H](CCC(N)=O)NC(=O)[C@H](CCC(N)=O)NC(=O)[C@@H]1CCCN1C(=O)[C@H](CCCCN)NC(=O)[C@@H]1CCCN1C(=O)[C@@H](N)CCCN=C(N)N)C(N)=O [listing 2 of 2 here] | 7.25 |  |
| 20 | 2500 | > 10000 | 6000 | 260 | CSCC[C@H](NC(=O)[C@H](CC(C)C)NC(=O)[C@@H]1CCCN1C(=O)[C@@H](NC(=O)[C@H](Cc1ccccc1)NC(=O)[C@H](CCC(N)=O)NC(=O)[C@H](CCC(N)=O)NC(=O)[C@@H]1CCCN1C(=O)[C@H](CCCCN)NC(=O)[C@@H]1CCCN1C(=O)[C@@H](N)CCCN=C(N)N)C(c1ccccc1)c1ccccc1)C(N)=O (H-RPKPQQF[Dip]PLM-NH2) [listing 1 of 2 here] |  |  |
|  |  |  |  |  | CSCC[C@H](NC(=O)[C@H](CC(C)C)NC(=O)[C@@H]1CCCN1C(=O)[C@@H](NC(=O)[C@H](Cc1ccccc1)NC(=O)[C@H](CCC(N)=O)NC(=O)[C@H](CCC(N)=O)NC(=O)[C@@H]1CCCN1C(=O)[C@H](CCCCN)NC(=O)[C@@H]1CCCN1C(=O)[C@@H](N)CCCN=C(N)N)C(c1ccccc1)c1ccccc1)C(N)=O (H-RPKPQQF[Dip]PLM-NH2) [listing 2 of 2 here] |  | pKB [7]: 7.25 |
| 1.7 | 3.3 | 15000 | 1300 |  | CSCC[C@H](NC(=O)[C@H](CC(C)C)NC(=O)[C@@H]1CCCN1C(=O)[C@@H](NC(=O)[C@H](Cc1ccccc1)NC(=O)[C@H](CCC(N)=O)NC(=O)[C@H](CCC(N)=O)NC(=O)[C@@H]1CCCN1C(=O)[C@H](CCCCN)NC(=O)[C@@H]1CCCN1C(=O)[C@@H](N)CCCN=C(N)N)C1c2ccccc2-c2ccccc21)C(N)=O (H-RPKPQQF[Gly(9-fluorenyl)]PLM-NH2) |  |  |
| 3.4 | 29 | 450 | 110 | 7.9 | CSCC[C@H](NC(=O)[C@H](CC(C)C)NC(=O)CNC(=O)[C@@H](NC(=O)[C@@H](NC(=O)[C@H](CCC(N)=O)NC(=O)[C@H](CCC(N)=O)NC(=O)[C@@H]1CCCN1C(=O)[C@H](CCCCN)NC(=O)[C@@H]1CCCN1C(=O)[C@@H](N)CCCN=C(N)N)C1CCc2ccccc21)C1c2ccccc2-c2ccccc21)C(N)=O (some centres not stated) (H-RPKPQQ[X1][Gly(9-fluorenyl)]GLM-NH2) [listing 1 of 2 here] |  |  |
|  |  |  |  |  | CSCC[C@H](NC(=O)[C@H](CC(C)C)NC(=O)CNC(=O)[C@@H](NC(=O)[C@@H](NC(=O)[C@H](CCC(N)=O)NC(=O)[C@H](CCC(N)=O)NC(=O)[C@@H]1CCCN1C(=O)[C@H](CCCCN)NC(=O)[C@@H]1CCCN1C(=O)[C@@H](N)CCCN=C(N)N)C1CCc2ccccc21)C1c2ccccc2-c2ccccc21)C(N)=O (some centres not stated) (H-RPKPQQ[X1][Gly(9-fluorenyl)]GLM-NH2) [listing 2 of 2 here] |  | pKb [8]: 7.1 |
